# Assay results published in ChEMBL document CHEMBL1142628, “Antineoplastic agents 430. Isolation and structure of cribrostatins 3, 4, and 5 from the republic of maldives cribrochalina species” (2000).
# Active and inactive are the calls of the source. The rule behind the calls is not given here.
# Experiments:
# BXPC-3 = test: Growth inhibition of human BXPC3 cells; type: functional
# SK-N-SH = test: Growth inhibition of human SK-N-SH cells; type: functional
# OVCAR-3 = test: Growth inhibition of human OVCAR-3 cells; type: functional
# Outline: (§1)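 NCI 60-cell-line screen run by the standard NCI protocol. Each test agent ran in quadruplicate, with a top concentration of 10^-5 M and five log-spaced dilutions. GI50 values were averaged and reported as negative log GI50.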
# SF-295 [1] = test: (§2) Growth inhibition of human SF295 cells; type: functional
# Outline: (§3)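 NCI human tumor cell line panel screen run to the standard NCI protocol. Each compound tested in quadruplicate with a top concentration of 10^-5 M and five log-spaced dilutions. GI50 values were averaged across replicates and reported as negative log GI50.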
# SW-1736 = test: Growth inhibition of human SW1736 cells; type: functional
# NCI-H460 [2] = test: (§4) Growth inhibition of human NCI-H460 cells; type: functional; outline: as §1
# KM-20L2 = test: Growth inhibition of human KM20L2 cells; type: functional
# FaDu = test: Growth inhibition of human FaDu cells; type: functional
# DU-145 = test: Growth inhibition of human DU145 cells; type: functional; outline: as §1
# P388 = test: Growth inhibition of mouse P388 cells; type: functional
# Candida albicans = test: Antifungal activity against Candida albicans ATCC 90028 at 100 ug/disk by disk diffusion method; type: functional, organism-based
# Cryptococcus neoformans = test: Antifungal activity against Cryptococcus neoformans ATCC 90112 at 100 ug/disk by disk diffusion method; type: functional, organism-based
# Micrococcus luteus = test: Antibacterial activity against Micrococcus luteus Presque Isle 456 at 100 ug/disk by disk diffusion method; type: functional, organism-based
# Staphylococcus aureus = test: Antibacterial activity against Staphylococcus aureus ATCC 29213 at 100 ug/disk by disk diffusion method; type: functional, organism-based
# Enterococcus faecalis = test: Antibacterial activity against Enterococcus faecalis ATCC 29212 at 100 ug/disk by disk diffusion method; type: functional, organism-based
# Bacillus subtilis = test: Antibacterial activity against Bacillus subtilis Presque Isle 620 by disk diffusion method; type: functional
# Streptococcus pneumoniae [3] = test: Antibacterial activity against Streptococcus pneumoniae ATCC 6303 by disk diffusion method; type: functional
# Streptococcus pneumoniae [4] = test: Antibacterial activity against penicillin-resistant Streptococcus pneumoniae isolate by disk diffusion method; type: functional
# Streptococcus pneumoniae [5] = test: Antibacterial activity against invasive Streptococcus pneumoniae isolate at 100 ug/disk by disk diffusion method; type: functional, organism-based
# [6] = system: Streptococcus sp. 'group A'; test: Antibacterial activity against group A Streptococcus isolate by disk diffusion method; type: functional
# [7] = system: Stenotrophomonas maltophilia; test: Antibacterial activity against Stenotrophomonas maltophilia ATCC 13637 at 100 ug/disk by disk diffusion method; type: functional, organism-based
# Escherichia coli = test: Antibacterial activity against Escherichia coli ATCC 25922 at 100 ug/disk by disk diffusion method; type: functional, organism-based
# Enterobacter cloacae = test: Antibacterial activity against Enterobacter cloacae ATCC 13047 at 100 ug/disk by disk diffusion method; type: functional, organism-based
# Neisseria gonorrhoeae [8] = test: Antibacterial activity against Neisseria gonorrhoeae ATCC 49226 by disk diffusion method; type: functional
# Neisseria gonorrhoeae [9] = test: Antibacterial activity against penicillin-resistant Neisseria gonorrhoeae isolate by disk diffusion method; type: functional
# CCRF-CEM = test: Growth inhibition of human CCRF-CEM cells; type: functional; outline: as §1
# [10] = Growth inhibition of human HL60(TB) cells; type: functional, HL-60(TB); conditions: HL-60
# Outline: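 NCI human tumour cell-line panel screen run by the standard NCI protocol. Each compound was tested in quadruplicate, with an upper concentration limit of 10^-5 M and five log-spaced dilutions. GI50 values were averaged and reported as negative log GI50.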
# K562 = test: Growth inhibition of human K562 cells; type: functional; outline: as §1
# MOLT-4 = test: Growth inhibition of human MOLT4 cells; type: functional; outline: as §1
# RPMI-8226 = test: Growth inhibition of human RPMI8226 cells; type: functional; outline: as §1
# SR = test: Growth inhibition of human SR cells; type: functional; outline: as §3
# A549 = test: Growth inhibition of human A549/ATCC cells; type: functional; outline: as §1
# HOP-62 = test: Growth inhibition of human HOP62 cells; type: functional; outline: as §1
# HOP-92 = test: Growth inhibition of human HOP92 cells; type: functional; outline: as §1
# NCI-H226 = test: Growth inhibition of human NCI-H226 cells; type: functional; outline: as §1
# NCI-H460 [11] = test: as §4; type: functional; outline: as §1; remark: listed apart in the source
# NCI-H522 = test: Growth inhibition of human NCI-H522 cells; type: functional; outline: as §1
# COLO 205 = test: Growth inhibition of human COLO205 cells; type: functional; outline: as §1
# KM12 = test: Growth inhibition of human KM12 cells; type: functional; outline: as §1
# SW-620 = test: Growth inhibition of human SW620 cells; type: functional; outline: as §3
# SNB-75 = test: Growth inhibition of human SNB75 cells; type: functional; outline: as §3
# U-251 = test: Growth inhibition of human U251 cells; type: functional; outline: as §3
# LOX IMVI = test: Growth inhibition of human LOX IMVI cells; type: functional; outline: as §1
# Malme-3M = test: Growth inhibition of human MALME-3M cells; type: functional; outline: as §1
# SK-MEL-5 = test: Growth inhibition of human SK-MEL-5 cells; type: functional; outline: as §3
# UACC-62 = test: Growth inhibition of human UACC62 cells; type: functional; outline: as §3
# IGROV-1 = test: Growth inhibition of human IGROV1 cells; type: functional; outline: as §1
# OVCAR-4 = test: Growth inhibition of human OVCAR4 cells; type: functional; outline: as §1
# OVCAR-8 = test: Growth inhibition of human OVCAR8 cells; type: functional; outline: as §1
# 786-0 = test: Growth inhibition of human 786-0 cells; type: functional; outline: as §1
# ACHN = test: Growth inhibition of human ACHN cells; type: functional; outline: as §1
# RXF 393 = test: Growth inhibition of human RXF393 cells; type: functional; outline: as §3
# SN12C = test: Growth inhibition of human SN12C cells; type: functional; outline: as §3
# PC-3 = test: Growth inhibition of human PC3 cells; type: functional; outline: as §1
# MCF7 [12] = test: Growth inhibition of human MCF7 cells; type: functional; outline: as §1
# MCF7 [13] = test: Growth inhibition of human adriamycin-resistant MCF7 cells; type: functional; outline: as §3
# MDA-MB-231 = test: Growth inhibition of human MDA-MB-231/ATCC cells; type: functional; outline: as §1
# Hs-578T = test: Growth inhibition of human HS578T cells; type: functional; outline: as §1
# MDA-MB-435 = test: Growth inhibition of human MDA-MB-435 cells; type: functional; outline: as §1
# MDA-N = test: Growth inhibition of human MDA-N cells; type: functional; outline: as §1
# T47D = test: Growth inhibition of human T47D cells; type: functional; outline: as §3
# SF-268 = test: Growth inhibition of human SF268 cells; type: functional; outline: as §3
# SF-295 [14] = test: as §2; type: functional; outline: as §3; remark: listed apart in the source
# SF-539 = test: Growth inhibition of human SF539 cells; type: functional; outline: as §3
compound,measurement,setting,value
C/C=C(/C)C(=O)OC[C@H]1C2=C(C=C3[C@H]4c5c(O)c(OC)c(C)c(O)c5C(=O)[C@@H](C(=O)N31)N4C)C(=O)C(C)=C(OC)C2=O [CRIBROSTATIN 5],GI50,BXPC-3,5.6 µg/mL
same,GI50,SK-N-SH,3.6 µg/mL
same,GI50,OVCAR-3,2.2 µg/mL
same,EC50,OVCAR-3; read-out: ED50 (the source's name),2.2 µg/mL
same,GI50,SF-295 [1],> 10 µg/mL
same,GI50,SW-1736,> 10 µg/mL
same,GI50,NCI-H460 [2],> 10 µg/mL
same,GI50,KM-20L2,> 10 µg/mL
same,GI50,FaDu,0.26 µg/mL
same,GI50,DU-145,> 10 µg/mL
same,GI50,P388,24.6 µg/mL
same,Activity,Candida albicans,inactive
same,Activity,Cryptococcus neoformans,inactive
same,Activity,Micrococcus luteus,inactive
same,Activity,Staphylococcus aureus,inactive
same,Activity,Enterococcus faecalis,inactive
same,MIC,Bacillus subtilis,12.5 µg/disc
same,MIC,Streptococcus pneumoniae [3],6.25 µg/disc
same,MIC,Streptococcus pneumoniae [4],50 µg/disc
same,Activity,Streptococcus pneumoniae [5],inactive
same,MIC,[6],12.5 µg/disc
same,Activity,[7],inactive
same,Activity,Escherichia coli,inactive
same,Activity,Enterobacter cloacae,inactive
same,MIC,Neisseria gonorrhoeae [8],6.25 µg/disc
same,MIC,Neisseria gonorrhoeae [9],1.56 µg/disc
same,GI50,CCRF-CEM,1.7 µM
same,GI50,[10],5.37 µM
same,GI50,K562,4.37 µM
same,GI50,MOLT-4,1.91 µM
same,GI50,RPMI-8226,6.17 µM
same,GI50,SR,3.8 µM
same,GI50,A549,8.71 µM
same,GI50,HOP-62,7.59 µM
same,GI50,HOP-92,8.13 µM
same,GI50,NCI-H226,7.94 µM
same,GI50,NCI-H460 [11],7.59 µM
same,GI50,NCI-H522,4.17 µM
same,GI50,COLO 205,8.13 µM
same,GI50,KM12,9.12 µM
same,GI50,SW-620,6.92 µM
same,GI50,SNB-75,5.62 µM
same,GI50,U-251,6.46 µM
same,GI50,LOX IMVI,3.31 µM
same,GI50,Malme-3M,0.389 µM
same,GI50,SK-MEL-5,8.13 µM
same,GI50,UACC-62,9.77 µM
same,GI50,IGROV-1,8.51 µM
same,GI50,OVCAR-4,1.82 µM
same,GI50,OVCAR-8,4.27 µM
same,GI50,786-0,6.17 µM
same,GI50,ACHN,7.94 µM
same,GI50,RXF 393,5.25 µM
same,GI50,SN12C,7.08 µM
same,GI50,PC-3,9.12 µM
same,GI50,MCF7 [12],8.13 µM
same,GI50,MCF7 [13],6.76 µM
same,GI50,MDA-MB-231,2.69 µM
same,GI50,Hs-578T,8.71 µM
same,GI50,MDA-MB-435,1.82 µM
same,GI50,MDA-N,2.19 µM
same,GI50,T47D,2.09 µM
same,GI50,SF-268,9.55 µM
same,GI50,SF-295 [14],8.91 µM
same,GI50,SF-539,5.75 µM
